Measured values: ChEMBL document CHEMBL5252537, “Usnic Acid Benzylidene Analogues as Potent Mechanistic Target of Rapamycin Inhibitors for the Control of Breast Malignancies” (J Nat Prod, 2017)
Activity calls are given as the source filed them. No cut-off for these calls is given here.

Columns and labels:
MCF7 [1] = assay: Inhibition of colony formation in human MCF7 cells at 0.2 uM incubated for 8 days by inverted phase contrast microscopic analysis; format: functional; settings: MCF7, 192 h, time 8 day
Procedure, shortened: (§1)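 Soft agar assay: 5 × 10^3 MCF-7 cells per well in a cell/agar matrix layered over a base agar layer. Overlaid with 10% serum medium containing 0.2 or 0.6 μM compound, or DMSO. Colonies photographed under inverted phase-contrast microscopy after 8 days. Matrix then solubilized, MTT added (4 h, 37 °C), detergent added, A570 read. Growth normalized to DMSO.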

MCF7 [2] = assay: Inhibition of colony formation in human MCF7 cells assessed as reduction in colony diameter at 0.6 uM incubated for 8 days by inverted phase contrast microscopic analysis (reference value: 50 micrometer); format: functional; settings: time 8 day; procedure, shortened: as §1
[3] = Toxicity in athymic nude mouse xenografted with human MCF7 cells assessed as reduction in body weight at 10 mg/kg, ip measured after 75 days post inoculation; settings: in vivo, 1800 h
MCF7 [4] = assay: Induction of autophagy in human MCF7 cells assessed as autophagic vacuoles by microscopic analysis; format: functional, cell-based
Procedure, shortened: (§2)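 Cells of each line treated with compound and examined by light microscopy for autophagic vacuoles, compared with control cells.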

T47D [5] = assay: Antiproliferative activity against human T47D cells incubated for 72 hrs by MTT assay; format: functional, cell-based
Procedure, shortened: (§3)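 Cells seeded at 5 × 10^3/well and allowed to attach overnight, then washed with PBS. Compound diluted from 10 mM DMSO stock into medium (100 ng/mL HGF added for c-Met-expressing cells), in triplicate, 72 h at 37 °C. MTT added for 4 h, formazan dissolved in DMSO, absorbance read at 570 nm. Cell numbers taken from a standard curve; IC50 calculated.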

MCF7 [6] = assay: Antitumor activity against human MCF7 cells xenografted in athymic nude mouse assessed as reduction in mean tumor volume at 10 mg/kg, ip measured after 75 days post inoculation (reference value: 1093 +/- 185 mm3); settings: time 75 day
SK-BR-3 = assay: Induction of autophagy in human SK-BR-3 cells assessed as autophagic vacuoles by microscopic analysis; format: functional, cell-based; procedure, shortened: as §2
[7] = Toxicity in athymic nude mouse xenografted with human MCF7 cells at 10 mg/kg, ip measured after 75 days post inoculation; settings: in vivo, 1800 h
[8] = target: Serine/threonine-protein kinase mTOR (Homo sapiens) (UniProt P42345); assay: Inhibition of mTOR in human MDA-MB-231 cells assessed as reduction in p-S6K level at 0.25 to 0.5 uM by Western blot analysis; format: cell-based; settings: dose 0.25-0.5 µM
Procedure, shortened: (§4)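 Cells seeded at 5 × 10^5 per 100 mm dish and allowed to attach overnight. Treated with compound or DMSO for 72 h (HGF 100 ng/mL added for MDA-MB-231). Lysed in RIPA buffer with protease inhibitors. 30 μg protein run on SDS-PAGE, transferred to PVDF, blocked in 5% BSA/TBST. Primary antibodies overnight at 4 °C, HRP secondary antibodies, chemiluminescent detection.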

MDA-MB-231 [9] = assay: Antimigratory activity in human MDA-MB-231 cells assessed as inhibition of cell migration after 23 hrs by scratch wound healing assay; format: functional, cell-based
Procedure, shortened: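 Cells seeded at 1 × 10^5/well and grown to a confluent monolayer, then scratched with a 200 μL pipet tip. Held 5 h in serum-free medium, then given medium with HGF (100 ng/mL) plus compound or DMSO. Norstictic acid (15 μM) was the positive control. Wound width photographed at 0 h and followed up to 24 h; cells MeOH-fixed. Percent migration from wound thickness versus DMSO wells; IC50 calculated.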

mTORC2 (Homo sapiens) [10] = target: T1, mTORC2 (Homo sapiens) (UniProt P42345+Q6R327+Q9BVC4+Q9BPZ7); assay: Inhibition of mTORC2 in human MDA-MB-231 cells assessed as reduction in Akt phosphorylation at Ser473 residue at 0.25 to 0.5 uM by Western blot analysis; format: cell-based; settings: dose 0.25-0.5 µM; procedure, shortened: as §4
T47D [11] = assay: Induction of autophagy in human T47D cells assessed as autophagic vacuoles by microscopic analysis; format: functional, cell-based; procedure, shortened: as §2
MCF7 [12] = assay: Induction of autophagy in human MCF7 cells assessed as increase in beclin-1 level at 0.4 to 0.8 uM by Western blotting analysis; format: functional, cell-based; settings: dose 0.4-0.8 µM; procedure, shortened: as §4
MDA-MB-231 [13] = assay: Induction of autophagy in human MDA-MB-231 cells assessed as increase in LC3 level at 0.4 to 0.8 uM by Western blotting analysis; format: functional, cell-based; settings: dose 0.4-0.8 µM; procedure, shortened: as §4
MDA-MB-231 [14] = assay: Antiproliferative activity against human MDA-MB-231 cells incubated for 72 hrs by MTT assay; format: functional, cell-based; settings: MDA-MB-231, 72 h; procedure, shortened: as §3
MDA-MB-231 [15] = assay: Antitumor activity against human MDA-MB-231/GFP cells xenografted in athymic nude mouse assessed as inhibition of tumor growth at 10 mg/kg, ip administered for 3 weeks; set-up: scale not given: the % may be the effect or the level left
[16] = Toxicity in athymic nude mouse xenografted with human MDA-MB-231/GFP cells at 10 mg/kg, ip measured after 34 days post inoculation; settings: in vivo, 816 h
MDA-MB-468 = assay: Antiproliferative activity against human MDA-MB-468 cells incubated for 72 hrs by MTT assay; format: functional, cell-based; settings: MDA-MB-468, 72 h; procedure, shortened: as §3
MCF7 [17] = assay: Antitumor activity against human MCF7 cells xenografted in athymic nude mouse assessed as inhibition of tumor growth at 10 mg/kg, ip administered for 3 weeks; set-up: scale not given: the % may be the effect or the level left
BT-474 = assay: Antiproliferative activity against human BT-474 cells incubated for 72 hrs by MTT assay; format: functional, cell-based; settings: BT-474, 72 h; procedure, shortened: as §3
[18] = target: Serine/threonine-protein kinase mTOR (Homo sapiens) (UniProt P42345); assay: Inhibition of mTOR in human […] cells assessed as reduction in phosphorylated 4E-BP1 level at 0.25 to 0.5 uM by Western blot analysis; format: cell-based; settings: MCF7, dose 0.25-0.5 µM; procedure, shortened: as §4
mTORC2 (Homo sapiens) [19] = target: T1, mTORC2 (Homo sapiens); assay: Inhibition of mTORC2 in human MCF7 cells assessed as reduction in Akt phosphorylation at Ser473 residue at 0.25 to 0.5 uM by Western blot analysis; format: cell-based; settings: dose 0.25-0.5 µM; procedure, shortened: as §4
[20] = target: Serine/threonine-protein kinase mTOR (Homo sapiens) (UniProt P42345); assay: Inhibition of mTOR in human […] cells assessed as reduction in p-S6K level at 0.25 to 0.5 uM by Western blot analysis; format: cell-based; settings: MCF7, dose 0.25-0.5 µM; procedure, shortened: as §4
MCF-10A = assay: Cytotoxicity against human MCF-10A cells at 6 times of IC50 incubated for 24 hrs by MTT assay; format: toxicity, cell-based
Procedure, shortened: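 MCF-10A cells seeded at 3 × 10^4/well and allowed to attach overnight. Treated with compound in serum-free medium, in triplicate, for 24 h; vehicle wells got the maximum DMSO amount. Doxorubicin (10 μM) was the positive control. MTT for 4 h, formazan dissolved in DMSO, A570 blank-subtracted. Cell numbers from a standard curve; viability expressed versus DMSO wells.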

MCF7 [21] = assay: Induction of autophagy in human MCF7 cells assessed as increase in LC3 level at 0.4 to 0.8 uM by Western blotting analysis; format: functional, cell-based; settings: dose 0.4-0.8 µM; procedure, shortened: as §4

SMILES: CC(=O)C1=C(O)C=C2Oc3c(C(=O)/C=C/c4ccc(OC(F)(F)F)cc4)c(O)c(C)c(O)c3[C@]2(C)C1=O
- inhibition at 0.2 µM (MCF7 [1]): 22.9%
- Activity (MCF7 [2]): 122 um
- Activity [3]: Non-Toxic
- Activity (MCF7 [4]): Active
- IC50 (T47D [5]): 330 nM
- Activity (MCF7 [6]): 385 mm3
- Activity (SK-BR-3): Active
- Activity [7]: Non-Toxic
- inhibition [8]: Active
- Activity (MDA-MB-231 [9]): Dose-Dependent Effect
- IC50 (MDA-MB-231 [9]; MDA-MB-231, 23 h): 510 nM
- inhibition (mTORC2 (Homo sapiens) [10]): Active
- Activity (T47D [11]): Active
- Activity (MCF7 [12]): Active
- Activity (MDA-MB-231 [13]): Active
- IC50 (MDA-MB-231 [14]): 320 nM
- Activity (MDA-MB-231 [15]): 62.3%
- Activity [16]: Non-Toxic
- IC50 (MDA-MB-468): 350 nM
- Activity (MCF7 [17]): 64.8%
- IC50 (BT-474): 390 nM
- inhibition [18]: Active
- inhibition (mTORC2 (Homo sapiens) [19]): Active
- inhibition [20]: Active
- Activity (MCF-10A): Non-Toxic
- Activity (MCF7 [21]): Active
